Measurements: ChEMBL document CHEMBL4513216, “Probing the Open Global Health Chemical Diversity Library for Multistage-Active Starting Points for Next-Generation Antimalarials” (ACS Infect Dis, 2020)

Test: Toxicity liver stage against HepG2, at 10uM
Assay type: cell-based
Design: test concentration 10 uM, cell line HepG2-A16-CD81EGFP
Settings: human, HepG2-A16-CD81EGFP cells; read-out: INHIBITION
Method in brief: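 Uninfected HepG2-A16-CD81EGFP cells, 3 × 10^3 per well, 1536-well, plated on prespotted compound at 10 μM final, parasite-free screening media added to match infected plates; puromycin 10 μM positive, DMSO 0.5% negative; run in parallel with 48 h PbLuc assay at 37 °C, 5% CO2; viability by CellTiter-Glo luminescence, normalized to controls.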

Structure (SMILES) | cytotoxicity at 10 µM
Cc1n[nH]c2c1C(c1ccc(Cl)cc1)SCC(=O)N2 (stereo unspecified) | 19.2%
CCOc1nc2cnccc2n(CC(=O)NCc2ccco2)c1=O | -8.84%
CCCC(O)CN1CC(C)(C)CN(C(=O)c2ccc(Cl)cc2)CC1=O (stereo unspecified) | 2.78%
CCOC(=O)[C@@H]1CN2CCNC[C@@H]2[C@H]1c1ccccc1 | 3.88%
CCC(C)[C@H](NC(=O)c1cc(F)ccc1-n1cnnn1)C(=O)OC (stereo partly specified) | 2.53%
COC(=O)c1cc2c(=O)n(C3CCCC3)ccc2nc1C | -43.9%
CCCn1[nH]c(CNc2cccc(Cl)c2)nc1=O | 0.566%
O=C(NCC(Cc1cccc(F)c1)N1CCCC1=O)c1ccc(=O)[nH]n1 (stereo unspecified) | -0.634%
O=C(Cn1cccn1)N1CCC(Oc2cnccn2)CC1 | 7.11%
COc1cc(C(=O)NCCc2ccccc2OC)on1 | 0.409%
Cc1nc(CN2CCc3nc(NC(C)C)nc(C)c3C2)cs1 | 2.53%
CS(=O)(=O)NC[C@]12COC[C@H]1CN(C(=O)CCc1ccccc1)C2 | -1.23%
Cc1ccccc1CS(=O)(=O)c1nnc(C(C)NC(=O)OC(C)(C)C)o1 (stereo unspecified) | -1%
Cc1c(S(=O)(=O)NCC(C)C)cnn1C | 4.54%
Cc1ccc(CNc2n[nH]c(C)n2)cc1 | -2.25%
CCc1cc(=O)n(CC(=O)N2CCCC2)c(-c2cccc(F)c2)n1 | 6.75%
CN1CCCC(c2nnc3n2CCN(S(=O)(=O)c2ccccc2Cl)C3)C1 (stereo unspecified) | -2.92%
Cc1cc(N(C)C)cc(C2CCN(S(=O)(=O)c3cccs3)C2)n1 (stereo unspecified) | 7.17%
O=c1c(CN2CC3CCCN3C[C@@H]2CCO)coc2ccc(Cl)cc12 (stereo partly specified) | 3.19%
CC(C(=O)NCc1cccs1)N1CCN(Cc2nccn2C)CC1 (stereo unspecified) | -14.5%
CN(Cc1cnn(C)c1)CC(O)c1ccc2c(c1)OCO2 (stereo unspecified) | -9.98%
N#Cc1cc(F)ccc1Cn1cncn1 | 11.4%
CC(C(=O)NC1CC1)S(=O)(=O)Cc1noc(C(C)(C)C)n1 (stereo unspecified) | 9.42%

Structure (SMILES) | cytotoxicity at 10 µM
Cc1ccccc1C(=O)NCC(=O)NCc1ccccn1 | -11.9%
NC(=O)CCCNC(=O)Cc1csc(Cc2ccccn2)n1 | -4.56%
COc1cc2c(cc1CNC(=O)Cc1cc(C)[nH]n1)OC(C)C2 (stereo unspecified) | -13.8%
NS(=O)(=O)CCNC(=O)c1cc(Br)c2c(c1)OCCO2 | 1.06%
COc1cc(C)ccc1OCC(=O)NS(=O)(=O)c1cc(F)ccc1F | 2.15%
CCc1cccc(NS(=O)(=O)c2cc(C)c(C(=O)O)s2)c1 | -1.23%
N#Cc1cccnc1NCCNC(=O)N1CCN2CCCCC2C1 (stereo unspecified) | 0.242%
CC(CNS(=O)(=O)c1cccc(Cl)c1)N1CCN(C)CC1 (stereo unspecified) | 9.26%
CCn1cnnc1C1CCN(C(=O)c2c(C)oc(C)c2C)CC1 | 5.89%
CC(CNC(=O)Nc1ccc(F)cc1Br)N1CCOCC1 (stereo unspecified) | 9.21%
CCOC(C)c1noc(CN2CCCN(c3ccccn3)CC2)n1 (stereo unspecified) | -4.05%
O=C(NS(=O)(=O)c1ccc(C2CCCCC2)cc1)C1COCCO1 (stereo unspecified) | 7.02%
Cc1occc1C(=O)NC1CCN(C(=O)Nc2cccnc2)CC1 | 8.98%
Cc1cccc(CCNC(=O)CCS(=O)(=O)C2CCCC2)c1 | 9.27%
Cc1cccc(C2CCCN2C(=O)CN(C)S(C)(=O)=O)c1C (stereo unspecified) | 12.3%
CCOCC(=O)NC(C#N)c1cnn(-c2ccccc2)c1 (stereo unspecified) | -4.39%
Cc1ccnc(NCc2ccccc2N2CCOCC2)n1 | -0.268%
CN1CCN(c2ccc(Br)cc2NC(=O)c2ccco2)CC1 | -6.09%
Cc1nc(NC(=O)OC(C)(C)C)sc1C(=O)O | 7.89%
c1ccc2nc(NCC3(N4CCOCC4)CCSC3)cnc2c1 (stereo unspecified) | 12.7%
CC(CCc1ccccc1)N1CCC(C(=O)NCc2ccccc2)CC1 (stereo unspecified) | 11%
CCn1ncc(C(=O)NCc2ccc(C)c(OC)c2)c1C(F)(F)F | 10.2%
CC(C)c1noc(CCCC(=O)NCCOc2ccccc2)n1 | 1.03%

Structure (SMILES) | cytotoxicity at 10 µM
CCc1nc(C2CCCN2Cc2nc(CCOC)no2)no1 (stereo unspecified) | -10.8%
CCOc1cccc(C(=O)NCCC(=O)Nc2ccncc2)c1 | 2.37%
Cn1c2c(c(=O)n1C)CN(C(=O)c1cccc(F)c1)CCC2 | -101%
Cc1nc2c(c(NC(C)C)n1)CCN(C(=O)CCO)CC2 | -109%
CN(C)C(=O)CO[C@H]1CO[C@@]2(CCN(S(C)(=O)=O)C2)C1 | -106%
O=C(c1ncccn1)N1C[C@@H]2COC[C@]2(COc2cccnc2)C1 | -91.5%
COCC1CN(C(=O)Cc2ccsc2)Cc2c1cnn2C (stereo unspecified) | -67%
CN1CCN(Cc2ccc(F)cc2)Cc2cccnc21 | -80.2%
CN(C)C(=O)COCC1CN(Cc2ccsc2)Cc2nccn2C1 (stereo unspecified) | -72.3%
O=C(NC1CCC1)c1c2c(N3CCCC3)ncnc2n2ccccc12 | -82.4%
O=S(=O)(NCc1cc2n(n1)CCNC2)c1ccc(OC(F)(F)F)cc1 | 11.5%
OC1(CN2CCCCC2)CCN(c2cccc(C(F)(F)F)n2)C1 (stereo unspecified) | -10.4%
CCCOCC(=O)N1CCCC(c2nnc(CN3CCCCC3)n2C)C1 (stereo unspecified) | -2.34%
Cc1ncsc1CN(Cc1ccccc1)Cc1ncc[nH]1 | -3.22%
CCN(Cc1ccccc1)C(=O)CCN1CC(O)C1 | 7.48%
Cc1ccc(CN(CCN(C)C)C(=O)Nc2cnn(C)c2)s1 | 4.16%
CC(C)=CCC1(C(=O)O)CCCN(c2cc(N)ncn2)C1 (stereo unspecified) | 10.1%
CO[C@@]1(C)C[C@@H](O)C12CCN(C(=O)CCn1c(C)cccc1=O)CC2 | 3.43%
CC(=O)N[C@@H]1CN(CC(=O)NCc2ccccc2C)C[C@H]1C(C)C | 4.25%
O=C(Cn1cccc1)NCC1CCN(Cc2cc3ccccc3[nH]2)C1 (stereo unspecified) | 12.6%
CC(=O)NC1CCN(c2nc(N(C)C)nc3c2CCCC3)CC1 | -10.7%
Cc1ncc(C)c(N2CCC(CCc3ccccc3)(C(=O)O)CC2)n1 | 3.49%
COc1ccc(CC2CN(C(=O)c3ocnc3C)CCO2)cc1 (stereo unspecified) | 11.4%

Structure (SMILES) | cytotoxicity at 10 µM
Cc1ccsc1CN(C)CCc1scnc1C | -17.6%
Cc1ccccc1N1CCN(C2CCCN(C(=O)CCC(C)C)C2)CC1 (stereo unspecified) | -5.95%
O=C(O)c1ccccc1-c1c(-c2ccccc2)ncn1C[C@H]1CCCN1 | 6.07%
O=C(c1cnc(O)cn1)N(Cc1ccsc1)CC1CCCO1 (stereo unspecified) | 3.7%
Cc1nc(N(C)C/C=C/c2ccccc2)c2cnn(C)c2n1 | 0.0448%
O=C1CCCN1CCc1noc(-c2ccc3[nH]cnc3c2)n1 | 8.74%
COc1cccc(C(C(=O)O)N(C)Cc2ccc(C)o2)c1 (stereo unspecified) | -1.35%
Cc1cnc(N(C)Cc2cnc3ccccc3n2)nc1N(C)C | 6.7%
COCC1CCN(S(=O)(=O)N2C[C@H](c3ccccc3)[C@@H](N)C2)CC1 | 1.12%
COc1ccc(CN2CCN(C3CCc4ccccc4C3)CC2)cc1O (stereo unspecified) | -6.55%
Cc1nc(N2C[C@@H](CN3CCCCC3)[C@@H](CO)C2)c2sccc2n1 | -5.12%
Cc1nn(C)c2nc(NCCCN3CCCC(CO)C3)sc12 (stereo unspecified) | -14.2%
CC(=O)N1CCC(N[C@@H]2CC[C@@H]2NS(=O)(=O)c2cccnc2)CC1 | 2.98%
CCc1noc(C)c1C(=O)N1C[C@H](NS(C)(=O)=O)[C@@H](C2CC2)C1 | 1.23%
Cc1ccccc1CSc1nc(N)cc(N2CCOCC(CO)C2)n1 (stereo unspecified) | -9.23%
Cc1nc(N)sc1C(=O)N1CCC(C(O)Cc2ccccc2)CC1 (stereo unspecified) | 2.29%
O=C(CCc1cc2n(n1)CCCN(C(=O)c1ccccn1)C2)NC1CC1 | -13.7%
CNc1cc(N2CCCC2CNCc2csc(C(C)C)n2)ncn1 (stereo unspecified) | -14.9%
CC(C)(CNC(=O)COc1cccc(F)c1)C(N)=O | -4.89%
CC(Cn1cccn1)NC(=O)NCCc1cccnc1 (stereo unspecified) | -5.25%
CCn1cnnc1C1CCN(C(=O)c2cc(C)c(C)s2)CC1 | -26.9%
COc1ccccc1COCC(O)CN1CCC(c2ccn[nH]2)CC1 (stereo unspecified) | -2.54%
COc1ccccc1C(O)CNc1c(C#N)c(=O)n(C)c(=O)n1C (stereo unspecified) | -2.9%

Structure (SMILES) | cytotoxicity at 10 µM
CCC1CN(C(=O)NCc2cccnc2-n2cccn2)CCO1 (stereo unspecified) | -12.5%
Cc1nc(C)n(CC2CCCN2Cc2nc3ccccc3c(=O)[nH]2)n1 (stereo unspecified) | -4.35%
CCN(Cc1nc2c(cnn2C)c(=O)[nH]1)c1ccccc1 | -7.36%
Cc1ncsc1C(=O)N(C)Cc1ccncc1 | -0.524%
CNS(=O)(=O)Cc1ccc(CNC(=O)Nc2cccnc2)cc1 | 0.684%
Cc1ccc(S(=O)(=O)Nc2ccc(=O)n(C)c2)cc1 | 1.07%
CCOc1ncccc1C(=O)N1CCCCC1c1nccs1 (stereo unspecified) | -8.7%
Cc1ccc(N2CCCC(NCc3nc(C)c(C)o3)C2)nn1 (stereo unspecified) | -3.18%
COCC(=O)N1CCC2(CC1)NC(=O)c1ccccc12 | 3.15%
CNC(=O)[C@@H]1C[C@H]2CN(Cc3nccs3)C[C@H]2N1C | 7.73%
c1ccc(CN2CCc3ncnc(-c4ccncc4)c3CC2)nc1 | -73.1%
Cn1nc(CN2CCCCC2)c2c1CN(C(=O)c1cccc(C#N)c1)C2 | -2.21%
c1cc(CN2C[C@@H]3OCCN(CC4CCCO4)[C@@H]3C2)cs1 (stereo partly specified) | -76.9%
O=C1CCC2(CCN(Cc3ccc(F)cc3)CC2)N1Cc1ccccc1 | -1.63%
Cc1csc([C@H]2C[C@H]3CN(Cc4cc(C)on4)CC[C@@H]3O2)n1 | -98%
Cc1cccc(-c2ccc3nc(C4CCN(CC5CC5)CC4)nn3c2)c1 | -12.2%
Cc1c(C2N3CC4(C)CN2CC(C)(C3)C4=O)[nH]c(=O)[nH]c1=O (stereo unspecified) | 6.57%
c1ccc(-c2nnc(CN3C[C@H]4CC[C@@H](C3)N(CC3CCC3)C4)o2)cc1 | -8.51%
O=c1[nH][nH]c2cn(-c3ccc(Br)cc3)c(=O)n12 | -11.8%
